KCNQ1 block: inhibitors of human KCNQ1 channel, primary screen, cell-based, thallium flux, high-throughput | Potassium voltage-gated channel subfamily KQT member 1 (Homo sapiens), P51787 | CHO-K1 KCNQ1, FluxOR thallium flux fluorescence; hits give high values | B-score at 10 µM | 1.3% of 310,000 active | AID 2642, 2010;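 active = compounds whose thallium flux B-score, printed positive for inhibition, exceeds three library SD while starting fluorescence stays within three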;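 note: channel opened by potassium depolarization with thallium stimulus after 20 min compound exposure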
KCNK9 block: KCNK9 potassium channel inhibitors, primary screen, HEK293 cells, thallium flux. Potassium channel subfamily K member 9 (Homo sapiens), Q9NPC2. FluxOR thallium flux fluorescence; hits give low values. B-score at 10 µM. 1.2% of 310,000 active. AID 488922, 2010;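 active = ratio B-score over 3 SD below the library mean, with starting fluorescence within 5 SD of its mean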;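 note: negative B-score means less thallium flux so channel inhibition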
Target sequence (Q9NPC2 whole entry, looked up): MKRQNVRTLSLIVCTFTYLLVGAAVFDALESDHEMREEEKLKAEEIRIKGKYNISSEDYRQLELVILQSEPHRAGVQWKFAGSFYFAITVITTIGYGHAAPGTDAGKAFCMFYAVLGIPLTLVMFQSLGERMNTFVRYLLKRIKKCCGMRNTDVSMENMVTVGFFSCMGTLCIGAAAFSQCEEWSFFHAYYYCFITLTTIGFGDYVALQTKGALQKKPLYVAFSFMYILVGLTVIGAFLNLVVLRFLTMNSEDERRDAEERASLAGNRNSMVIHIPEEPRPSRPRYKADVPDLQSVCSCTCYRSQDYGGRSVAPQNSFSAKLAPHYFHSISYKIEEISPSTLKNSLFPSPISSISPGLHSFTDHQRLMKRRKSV
KCNK3 block: human KCNK3 channel inhibitors, primary screen, CHO cells, FluxOR thallium flux, B-score; AID 602410, 2012; FluxOR fluorescence; hits give low values; B-score at 10 µM; 0.84% of 340,000 active;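 active = B-score under library mean minus 4 SD, starting fluorescence ratio at most library mean plus 5 SD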;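 note: more negative B-score means stronger inhibition of thallium flux through KCNK3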
hERG rescue: hERG rescue from dofetilide block, primary screen, cell-based, CHO-hERG, FluxOR thallium flux, dofetilide IC70. dofetilide IC70 present. activation (rescue from dofetilide block), less the hit threshold, % at 10 µM. 0.51% of 310,000 active. AID 1511, 2009;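 active = activation above the mean of controls blocked by dofetilide plus 5 SD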;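 note: thallium influx through hERG after potassium depolarization seen as dye fluorescence rise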
KCNQ1 act: potentiators or activators of KCNQ1 channel, primary screen, cell-based, thallium flux, high-throughput; CHO-K1 KCNQ1, thallium flux FluxOR fluorescence; hits give high values; B-score at 10 µM; Potassium voltage-gated channel subfamily KQT member 1 (Homo sapiens), P51787; 0.35% of 310,000 active;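 active = fluorescence ratio B-score, a plate-corrected score, at least three library SD, with initial intensity B-score within 5 SD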
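assay system = KCNQ1-transfected CHO-K1 cells | medium = assay buffer with matched DMSO | probe or stimulus = depolarizing K+/Tl+ stimulus, K2SO4 and Tl2SO4 each 12.5 mM in 5x stock | dosing = single dose | incubation = dye 90 min, compound 20 min, room temperature | detection = kinetic FluxOR fluorescence, 10 s baseline plus 110 s post-stimulus | evaluation = ratio B score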
Kir21 inh: inhibitors of mouse Kir2.1 inward-rectifier potassium channel | Inward rectifier potassium channel 2 (Mus musculus), P35561 | HEK293-Kir2.1, FluxOR thallium flux fluorescence; hits give low values | B-score at 10 µM | 0.85% of 310,000 active | AID 1672, 2009;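 active = fluorescence ratio B-score at or below minus 3 SD of library scores, with starting-brightness B-score within 2 SD, cut at about -4.2 in these data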;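 note: channel flux triggered by added potassium and thallium sulfate stimulus; B-score of peak minus minimum fluorescence over baseline after thallium stimulus; more negative B-score means stronger Kir2.1 block with less thallium influx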
KCNK9 block conf: KCNK9 potassium channel inhibitors, confirmation, HEK293 cells, thallium flux, duplicate; shares compounds with KCNK9 block; FluxOR thallium flux fluorescence; inhibition, % at 10 µM; 43% of 4,900 active; AID 492992, 2010;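 active = thallium signal inhibited by more than 5 SD of the compound-free buffer control wells, on both duplicate plates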;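 note: 0% = assay buffer control wells without compound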
Kir21 sel: mouse Kir2.1 channel inhibition, confirmation, selectivity assay for KCNK9 modulator project, cell-based, HEK293, thallium flux. AID 492993, 2010. Kir2.1 cells, FluxOR thallium flux fluorescence. shares compounds with KCNK9 block. inhibition, % at 10 µM. 4% of 4,900 active;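 active = thallium signal drop more than 5 SD beyond the mean of the no-compound control wells, seen in both duplicate plates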;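 note: signal is fluorescence rise after thallium addition divided by baseline fluorescence; plate controls were assay buffer only for no effect and full block by chlorpromazine control for full effect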
HEK293 Tl ctr: thallium flux in non-induced HEK293 cells, confirmation, counter-screen for KCNK9 inhibitor project, cell-based, second counter screen, non-induced KCNK9-HEK293; shares compounds with KCNK9 block; FluxOR thallium flux; inhibition, % at 10 µM; 40% of 4,900 active; AID 492997, 2010;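 active = thallium signal drop beyond 5 SD of the untreated control mean, on both duplicate plates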;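 note: plate controls were buffer only IC0 wells for no effect and SID17386958 at its maximal inhibitory level for full effect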
Active calls of the source: *; i = inactive; · = not tested or not shown. Hits are enriched below; roughly 3.7% of the tested compounds scored in any of these assays.

SMILES | KCNQ1 block | KCNK9 block | KCNK3 block | hERG rescue | KCNQ1 act | Kir21 inh | KCNK9 block conf | Kir21 sel | HEK293 Tl ctr
COc1ccccc1-c1nc(C#N)c(N2CCCCCC2)o1 | i | i | i | -12 | i | -1.4 | · | · | ·
O=C(NNC(=S)Nc1ccc(Cl)c(Cl)c1)c1ccccn1 | i | i | i | -11 | i | 0.43 | i | i | i
O=C(NCC(c1ccco1)N1CCc2ccccc21)C(=O)Nc1ccc(F)cc1F (stereo not drawn) | i | -14* | i | -8 | i | -1.1 | 32%* | i | 27%*
O=C(N/N=C\c1cc([N+](=O)[O-])ccc1N1CCCC1)c1ccccn1 | i | i | i | -5 | i | 0.38 | · | · | ·
COc1ccc(CCCc2nnc(SCC(=O)Nc3cccc(C)c3)o2)cc1 | i | i | i | -4 | i | -0.16 | i | i | i
CC(=O)Nc1ccc(NC(=O)COC(=O)C2(c3ccc(Cl)cc3)CCCC2)cc1 | i | i | i | -4 | i | -0.33 | · | · | ·
NC(=O)C1CCN(C(=O)COc2ccc(Nc3ccccc3)cc2)CC1 | i | i | i | -12 | i | 2.2 | · | · | ·
Cc1ccc(OCCn2cnc3cc([N+](=O)[O-])ccc3c2=O)cc1 | i | i | i | -19 | i | 1.1 | i | i | i
CC1CN(c2nc3ccccc3cc2-c2ccccc2)CC(C)O1 (stereo not drawn) | i | i | i | -11 | i | -0.34 | i | i | i
CCN(CC)CC#CCC(O)(c1ccccc1)c1ccccc1 | i | i | i | -20 | i | -1.7 | · | · | ·
O=C1CN(C(=O)COC(=O)CCS(=O)(=O)c2ccccc2Cl)c2ccccc2N1 | · | · | i | · | · | · | · | · | ·
Cc1cc(C(=O)COC(=O)C2CCN(C(=O)c3ccc(Cl)cc3)CC2)c(C)n1CC1CCCO1 (stereo not drawn) | i | i | i | -15 | i | -0.2 | i | i | i
CCCc1nc2ccccc2c(=O)n1/N=C/c1ccccc1O | 6* | -8.4* | i | -16 | i | -0.12 | 60%* | i | 30%*
Cc1ccc(N(C)C(=O)CCS(=O)(=O)c2ccc3c(c2)oc(=O)n3C)cc1 | i | i | i | 0 | i | -0.43 | · | · | ·
NS(=O)(=O)c1ccc(NCc2ccccc2OCc2ccccc2F)cc1 | i | i | i | -7 | i | -0.31 | · | · | ·
CCCCCC(=O)Nc1ccccc1N1CCN(c2ccccc2)CC1 | i | -13* | -11* | -5 | i | 0.14 | 49%* | i | 36%*
O=C(CCNC(=O)c1ccccc1Cl)Nc1nc(-c2ccc3ccccc3c2)cs1 | i | -8.2* | i | -8 | i | -1.1 | 42%* | i | i
O=C(O)CNS(=O)(=O)c1ccc(Br)s1 | i | i | i | -6 | i | -1.1 | · | · | ·
Cc1ccc(S(=O)(=O)n2nccc2-c2c(-c3ccc(Cl)cc3)noc2C)cc1 | i | -12* | i | -7 | i | -0.71 | i | i | 36%*
COc1ccc2[nH]c3c(c2c1)CCN1C(=O)N([C@@H](C)C(=O)NC2CCCCC2C)C(=O)[C@]31C (stereo partly drawn) | i | i | i | -6 | i | -1.4 | · | · | ·
OCCn1c(SCCOc2ccccc2)nc2ccccc21 | i | i | i | -8 | i | -0.61 | · | · | ·
COc1ccc(-c2n[nH]c3c2CN(C(=O)c2ccccc2)CC3)cc1 | i | i | i | -9 | i | 1.2 | i | i | i
Cc1c(N2C(=O)/C(=C/c3ccccc3)SC2=S)c(=O)n(-c2ccccc2)n1C | i | i | i | -8 | i | 0.13 | i | i | i
CCOC(=O)Cn1c(=O)cc(C)c2cccc(C)c21 | i | i | i | -15 | i | -1.3 | i | i | i
COc1ccc(S(=O)(=O)N2CCCCCC2)cc1C(=O)N(C)Cc1ccc(C)cc1 | i | i | i | -14 | i | -1.9 | i | i | i
SMILES | KCNQ1 block | KCNK9 block | KCNK3 block | hERG rescue | KCNQ1 act | Kir21 inh | KCNK9 block conf | Kir21 sel | HEK293 Tl ctr
CCN1CCN(CCCNC(=O)c2cc3c(s2)-c2ccccc2OC3)CC1 | i | i | i | -11 | i | -1.5 | · | · | ·
CN(C)CC/C=C1\c2ccc(F)cc2Sc2cc(F)c(Cl)cc21 | i | i | i | -19 | i | -3.5 | i | 45%* | i
Clc1ccc(-c2nnc(Sc3nc4ccccc4o3)c3ccccc23)cc1 | i | i | i | -9 | i | 0.1 | i | i | i
CCOc1cc(C)nc(N2CCC(C(=O)NC3CC3)CC2)n1 | · | · | i | · | · | · | · | · | ·
CCc1ccc2nc(SCC(=O)NCC3CCCO3)c(C#N)cc2c1 (stereo not drawn) | i | i | i | -4 | i | 0.15 | i | i | i
CCC(=O)N1CCN(c2ccccc2NC(=O)COc2cc(C)ccc2C(C)C)CC1 | i | -8.2* | i | -5 | i | -2.1 | 46%* | i | 28%*
CC(C)Oc1ccccc1OCCN(C)C | i | i | i | -3 | i | -1.9 | · | · | ·
O=C(CN1C(=O)S/C(=C\c2cc(Cl)c(O)c(Cl)c2)C1=O)Nc1ccccc1 | i | i | i | 12* | i | -1.4 | i | i | i
CCc1ccccc1NC(=O)CN(c1ccc(OC)cc1OC)S(=O)(=O)c1ccccc1 | i | i | i | -8 | i | -0.69 | · | · | ·

Screening data as filed in PubChem.
